The structures appear in SMILES notation. ≈ marks a conversion by molar mass, not a printed value.

Eleven compounds from ChEMBL document CHEMBL4043195, “Development of water-soluble 3,5-dinitrophenyl tetrazole and oxadiazole antitubercular agents” (Bioorg Med Chem, 2017) can be followed below.

Data set [1] has as its system Mycobacterium tuberculosis. The data set is described as follows: Antimycobacterial activity MDR/XDR against Mycobacterium tuberculosis isolate Praha 4 incubated for 14 days by micromethod. The note with it: isolate Praha 4, 336 h.
For data set [2], the system named is Mycobacterium tuberculosis. The data set is described as follows: Antimycobacterial activity MDR/XDR against Mycobacterium tuberculosis isolate Praha 131 incubated for 14 days by micromethod. The data set is classed as functional. To be noted: isolate Praha 131, 336 h.
In data set [3] the test system is Mycobacterium tuberculosis. The data set is described as follows: Antimycobacterial activity MDR/XDR against Mycobacterium tuberculosis isolate 9449/2007 incubated for 14 days by micromethod. The data set is classed as functional. To be noted: isolate 9449/2007, 336 h.
The subject of data set [4] is Mycobacterium tuberculosis. Briefly: Antimycobacterial activity MDR/XDR against Mycobacterium tuberculosis isolate 7357/1998 incubated for 14 days by micromethod. To be noted: isolate 7357/1998, 336 h. The data set is classed as functional.
The test system of data set [5] is Mycobacterium tuberculosis. Briefly: Antimycobacterial activity MDR/XDR against Mycobacterium tuberculosis isolate 8666/2010 incubated for 14 days by micromethod. The data set is classed as functional. To be noted: isolate 8666/2010, 336 h.
Data set [6] can be described thus: Solubility in pure water at room temperature by HPLC method. The data set is classed as physicochemical.
A short description of data set [7]: Solubility in pH 3.0 citrate buffer by HPLC method. The data set is classed as physicochemical. A digest of the protocol:
(§1)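 Salt (15 mg) was shaken 2 h at room temperature in 1 mL 0.05 M citrate pH 3, 1 mL 0.1 M acetate pH 5, or 5 mL PBS pH 7.4. Suspensions were decanted and filtered (0.22 µm PTFE). Citrate and acetate solutions were diluted 500-fold in water/acetonitrile 1:1. Analysis by HPLC with diode-array detection on a C18 column at 30 °C. At least 4 repeats.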

Data set [8] can be described thus: Solubility in pH 5 acetate buffer by HPLC method. The data set is classed as physicochemical. A digest of the protocol: as §1
Data set [9] can be described thus: Solubility in pH 7.4 PBS buffer by HPLC method. The data set is classed as physicochemical. In outline: as §1
Data set [10] deals with Mycobacterium tuberculosis. Briefly: Antimycobacterial activity against Mycobacterium tuberculosis H37Rv CNCTC My 331/88 incubated for 14 days by micromethod. The data set is classed as functional. To be noted: for MIC99: Mycobacterium tuberculosis, H37Rv CNCTC My 331/88, 336 h. In outline:
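Strain H37Rv was tested in Sula's semisynthetic medium by micromethod. The basic suspension was set to 1.0 McFarland and diluted 10^-3, with 0.1 mL added per well. Compounds were added from DMSO at 32 to 0.03 µM. […] INH and RIF were used as standards.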

In data set [11] the test system is Mycobacterium avium. The data set is described as follows: Antimycobacterial activity against Mycobacterium avium CNCTC My 330/88 incubated for 14 days by micromethod. The data set is classed as functional. To be noted: for MIC99: Mycobacterium avium, CNCTC My 330/88, 336 h. In outline:
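Micromethod MIC assay in Sula's semisynthetic medium. The inoculum was a 1.0 McFarland suspension diluted 10^-5, with 0.1 mL added per well. Compounds were dissolved in DMSO and tested at 1000 to 1 µM in two-fold steps. Plates were incubated at 37 °C for 14 days. […] INH and RIF were the reference drugs.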

Data set [12] deals with Mycobacterium kansasii. Briefly: Antimycobacterial activity against Mycobacterium kansasii CNCTC My 235/80 incubated for 14 days by micromethod. The data set is classed as functional. The note with it: for MIC99: Mycobacterium kansasii, CNCTC My 235/80, 336 h. In outline: (§2)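 M. kansasii MIC by micromethod in Sula's semisynthetic medium. Inoculum was a 1.0 McFarland suspension diluted 10^-4, 0.1 mL per well. Compounds were dissolved in DMSO and tested at 32 to 0.03 µM in twofold steps. […] INH and RIF were reference drugs.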

The test system of data set [13] is Mycobacterium kansasii. The data set is described as follows: Antimycobacterial activity against Mycobacterium kansasii 6509/96 incubated for 14 days by micromethod. The data set is classed as functional. The note with it: for MIC99: Mycobacterium kansasii, 6509/96, 336 h. In outline: as §2
Data set [14] concerns Mycobacterium tuberculosis. The data set is described as follows: Antimycobacterial activity MDR/XDR against Mycobacterium tuberculosis isolate Praha 1 incubated for 14 days by micromethod. The data set is classed as functional. The note with it: isolate Praha 1, 336 h.
Data set [15] has as its system Caco-2. The data set is described as follows: Cytotoxicity against human Caco2 cells assessed as reduction in cell viability incubated for 48 hrs by CellTiter 96 aqueous one solution cell proliferation assay. The data set is classed as cell-based. To be noted: Caco-2, 48 h. A digest of the protocol:
(§3)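 Caco-2, HepG2, A431 and COS-1 cells were exposed 48 h to compound or DMSO vehicle (0.1%) in Opti-MEM reduced-serum medium. MTS reagent was added for 4 h and formazan absorbance read at 490 nm. A 10% SDS toxic control was added 45 min before MTS. Vehicle and SDS were set to 100% and 0% viability; values given as relative viability at 30 µM. Triplicates, repeated at least three times.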

Data set [16] can be described thus: Cytotoxicity against human Caco2 cells assessed as cell viability at 30 uM incubated for 48 hrs by CellTiter 96 aqueous one solution cell proliferation assay. The data set is classed as cell-based. To be noted: Caco-2 cells, read-out: Activity. In outline: as §3
The test system of data set [17] is HepG2. The data set is described as follows: Cytotoxicity against human HepG2 cells assessed as reduction in cell viability incubated for 48 hrs by CellTiter 96 aqueous one solution cell proliferation assay. The data set is classed as cell-based. To be noted: HepG2, 48 h. In outline: as §3
A short description of data set [18]: Cytotoxicity against human HepG2 cells assessed as cell viability at 30 uM incubated for 48 hrs by CellTiter 96 aqueous one solution cell proliferation assay. The data set is classed as cell-based. The note with it: read-out: Activity. A digest of the protocol: as §3
In data set [19] the test system is A-431. The data set is described as follows: Cytotoxicity against human A431 cells assessed as reduction in cell viability incubated for 48 hrs by CellTiter 96 aqueous one solution cell proliferation assay. The data set is classed as cell-based. The note with it: A-431, 48 h. In outline:
as §3

The nature of data set [20]: Cytotoxicity against human A431 cells assessed as cell viability at 30 uM incubated for 48 hrs by CellTiter 96 aqueous one solution cell proliferation assay. The data set is classed as cell-based, A-431. The note with it: read-out: Activity. A digest of the protocol:
as §3

The test system of data set [21] is COS-1. The data set is described as follows: Cytotoxicity against African green monkey COS1 cells assessed as reduction in cell viability incubated for 48 hrs by CellTiter 96 aqueous one solution cell proliferation assay. The data set is classed as cell-based. The note with it: Chlorocebus aethiops, COS-1, 48 h. A digest of the protocol: as §3
The nature of data set [22]: Cytotoxicity against African green monkey COS1 cells assessed as cell viability at 30 uM incubated for 48 hrs by CellTiter 96 aqueous one solution cell proliferation assay. The data set is classed as cell-based. To be noted: chlorocebus aethiops, COS-1 cells; read-out: Activity. A digest of the protocol:
as §3

Data set [23] concerns Mycobacterium tuberculosis. The data set is described as follows: microbe, parasite or virus in culture. To be noted: isolate 234/2005, 336 h.

As for `CN[C@@H]1[C@H](O[C@H]2[C@H](O[C@H]3[C@H](O)[C@@H](O)[C@H](N=C(N)N)[C@@H](O)[C@@H]3N=C(N)N)O[C@@H](C)[C@]2(O)C=O)O[C@@H](CO)[C@H](O)[C@H]1O` [STREPTOMYCIN], the MIC99 in [1], in [2], in [3], in data set [4] and in [5] was over 32 µM in each case.
In general, solubility refers to the dissolved amount per volume that the medium holds. In general, IC50 refers to the point on the concentration scale where inhibition reaches its midpoint. Regarding `Cl.Cl.O=[N+]([O-])c1cc(CSc2nnc(CCCCCN3CCN(Cc4ccccc4)CC3)o2)cc([N+](=O)[O-])c1`, the solubility is 17100 µM in [6], 18000 µM in [7], 9000 µM in data set [8] and 113 µM in [9]. Also, the MIC99 came out at 2 µM in data set [10]; 32 µM in data set [11]; 2 µM in data set [12]; 2 µM in data set [14]; 2 µM in data set [1]; 2 µM in data set [2]. The MIC99 in data set [3], in data set [4], in data set [5] and in [23] was 2 µM in each case. The “MIC>99” value in data set [13] was found to be 2 µM. In addition, the IC50 in data set [15], in data set [17], in data set [19] and in data set [21] was over 30 µM throughout. The viability at 48 h, 30 µM in [16] came out at 105%; in data set [18] it was 112%; in data set [20] it was 86%; in [22], 99%.
As for `O=[N+]([O-])c1cc(-c2nnn(CCCN3CCCCC3)n2)cc([N+](=O)[O-])c1`, the MIC99 turned out to be 4 µM (≈ 1.45 µg/mL) in data set [10], 62.5 µM (≈ 22.6 µg/mL) in [11], 16 µM (≈ 5.78 µg/mL) in [12] and 16 µM (≈ 5.78 µg/mL) in data set [13].
`CC1COc2c(N3CCN(C)CC3)c(F)cc3c(=O)c(C(=O)O)cn1c23` (stereo not given) [OFLOXACIN] registered an MIC99 in [1] of over 16 µM.
As to `O=[N+]([O-])c1cc(CSc2nnc(CCCN3CCN(Cc4ccccc4)CC3)o2)cc([N+](=O)[O-])c1`, the MIC99 in data set [10] came to 2 µM (≈ 0.997 µg/mL); in data set [11], 32 µM (≈ 16 µg/mL); in data set [12] it was 2 µM (≈ 0.997 µg/mL); in data set [13] it was 2 µM (≈ 0.997 µg/mL).
Take `CN1CCN(CCCc2nnc(SCc3cc([N+](=O)[O-])cc([N+](=O)[O-])c3)o2)CC1`: the MIC99 in [10] is over 32 µM; in data set [11] it was 1000 µM (≈ 422 µg/mL); in data set [12], over 32 µM; in data set [13], over 32 µM.
Take `NNC(=O)c1ccncc1` [ISONIAZID]: the MIC99 in [11] is over 250 µM; in data set [12] it was over 250 µM; in [13], 4 µM (≈ 0.549 µg/mL).
`O=[N+]([O-])c1cc(-c2nnc(SCCCN3CCN(Cc4ccccc4)CC3)o2)cc([N+](=O)[O-])c1`: the MIC99 in data set [10] stood at 0.125 µM (≈ 0.0606 µg/mL); in data set [11], 2 µM (≈ 0.969 µg/mL); in data set [12], 1 µM (≈ 0.485 µg/mL); in [13], 0.5 µM (≈ 0.242 µg/mL).
The corresponding values for `O=[N+]([O-])c1cc(-c2nnn(CCCN3CCOCC3)n2)cc([N+](=O)[O-])c1` are 16 µM (≈ 5.81 µg/mL), 500 µM (≈ 182 µg/mL), 16 µM (≈ 5.81 µg/mL) and 16 µM (≈ 5.81 µg/mL).
The corresponding values for `O=[N+]([O-])c1cc(CSc2nnc(CCCN3CCOCC3)o2)cc([N+](=O)[O-])c1` are 8 µM (≈ 3.28 µg/mL), 500 µM (≈ 205 µg/mL), 8 µM (≈ 3.28 µg/mL) and 8 µM (≈ 3.28 µg/mL).
As to `O=[N+]([O-])c1cc(CSc2nnc(CCCCCN3CCN(Cc4ccccc4)CC3)o2)cc([N+](=O)[O-])c1`, the “MIC>99” value in [10] came out at 1 µM (≈ 0.527 µg/mL); in data set [11] it was 16 µM (≈ 8.43 µg/mL); in [12] it was 2 µM (≈ 1.05 µg/mL). This compound also displayed an MIC99 in data set [13] of 2 µM (≈ 1.05 µg/mL).
